Experimental data taken from ChEMBL document CHEMBL1141864, “Structure-activity relationships in 1,4-benzodioxan-related compounds. 8.(1) {2-[2-(4-chlorobenzyloxy)phenoxy]ethyl}-[2-(2,6-dimethoxyphenoxy)ethyl]amine (clopenphendioxan) as a tool to highlight the involvement of alpha1D- and alpha1B-adrenoreceptor subtypes in the regulation of human PC-3 …” (J Med Chem, 2005).
Active and inactive are the calls of the source. The calls are words filed in the database; no cut-off is given here.

Experiments:
[1] = target: T1, Alpha-1A adrenergic receptor (Rattus norvegicus) (UniProt P43140); test: ADRA1A blocking activity assessed by antagonism of (-)-NE induced contractions on isolated rat prostatic vas deferens; assay type: functional, tissue-based
T1 sequence (whole entry): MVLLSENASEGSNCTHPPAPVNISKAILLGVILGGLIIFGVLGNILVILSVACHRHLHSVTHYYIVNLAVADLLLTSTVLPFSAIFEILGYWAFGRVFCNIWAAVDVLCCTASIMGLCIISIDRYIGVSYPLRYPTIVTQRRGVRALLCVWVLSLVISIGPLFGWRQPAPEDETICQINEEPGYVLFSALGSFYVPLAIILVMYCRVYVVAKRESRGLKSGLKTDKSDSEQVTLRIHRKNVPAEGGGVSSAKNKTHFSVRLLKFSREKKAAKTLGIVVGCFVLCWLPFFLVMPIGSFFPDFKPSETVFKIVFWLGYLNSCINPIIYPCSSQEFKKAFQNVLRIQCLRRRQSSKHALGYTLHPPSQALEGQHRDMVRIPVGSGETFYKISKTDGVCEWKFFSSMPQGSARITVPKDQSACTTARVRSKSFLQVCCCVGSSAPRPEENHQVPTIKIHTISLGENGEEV
Outline: (§1)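 Isolated rat tissue: each antagonist concentration tested four times over 0.01–1 μM; pK_B calculated by van Rossum method from shifts of (-)-noradrenaline contraction curves (vas deferens, α1A; thoracic aorta, α1D) or (-)-phenylephrine contraction curves (spleen, α1B).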

[2] = target: T2, Alpha-1B adrenergic receptor (Rattus norvegicus) (UniProt P15823); test: ADRA1B blocking activity assessed by antagonism of (-)-phenylephrine induced contractions on isolated rat spleen; assay type: functional, tissue-based; outline: as §1
T2 sequence (whole entry): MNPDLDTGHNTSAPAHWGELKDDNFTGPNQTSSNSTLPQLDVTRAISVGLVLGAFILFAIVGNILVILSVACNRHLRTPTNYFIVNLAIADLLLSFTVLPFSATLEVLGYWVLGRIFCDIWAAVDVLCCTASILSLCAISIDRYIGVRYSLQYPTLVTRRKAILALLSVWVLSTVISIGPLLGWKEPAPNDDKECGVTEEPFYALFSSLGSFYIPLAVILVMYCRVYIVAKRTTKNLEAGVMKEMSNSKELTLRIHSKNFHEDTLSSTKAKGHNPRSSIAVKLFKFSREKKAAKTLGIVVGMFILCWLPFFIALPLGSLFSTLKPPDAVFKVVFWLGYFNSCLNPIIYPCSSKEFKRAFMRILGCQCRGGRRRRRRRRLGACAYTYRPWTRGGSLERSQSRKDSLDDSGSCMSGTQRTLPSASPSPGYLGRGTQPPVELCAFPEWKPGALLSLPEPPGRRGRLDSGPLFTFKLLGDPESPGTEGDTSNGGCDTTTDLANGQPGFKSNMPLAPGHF

[3] = target: T3, Alpha-1D adrenergic receptor (Rattus norvegicus) (UniProt P23944); test: ADRA1D blocking activity assessed by antagonism of (-)-NE induced contractions on isolated rat thoracic aorta; assay type: functional, tissue-based; outline: as §1
T3 sequence (whole entry): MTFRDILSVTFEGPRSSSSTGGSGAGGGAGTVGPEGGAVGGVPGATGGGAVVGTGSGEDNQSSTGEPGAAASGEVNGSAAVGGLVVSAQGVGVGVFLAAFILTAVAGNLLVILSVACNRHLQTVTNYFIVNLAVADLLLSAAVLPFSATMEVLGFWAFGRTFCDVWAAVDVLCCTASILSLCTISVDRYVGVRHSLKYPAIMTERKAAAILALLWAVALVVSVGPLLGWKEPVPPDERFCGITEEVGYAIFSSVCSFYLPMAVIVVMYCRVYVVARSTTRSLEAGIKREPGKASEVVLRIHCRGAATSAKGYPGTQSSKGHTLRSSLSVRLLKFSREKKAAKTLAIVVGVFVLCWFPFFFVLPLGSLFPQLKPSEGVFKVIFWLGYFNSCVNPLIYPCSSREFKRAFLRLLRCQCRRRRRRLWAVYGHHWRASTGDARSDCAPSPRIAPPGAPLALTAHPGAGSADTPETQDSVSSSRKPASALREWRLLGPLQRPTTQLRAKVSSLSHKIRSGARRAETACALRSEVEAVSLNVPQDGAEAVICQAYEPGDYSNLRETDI

[4] = test system: PC-3; test: Cytotoxic activity on human PC3 prostate cancer cells by SRB assay; assay type: functional; settings: Homo sapiens, PC-3
Outline: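 NCI-protocol SRB assay on PC-3 cells grown in DMEM/10% FBS/2 mM glutamine. Seeded 24 h, then compounds in medium for 48 h at 37 °C, 5% CO2, in quadruplicate. A time-zero plate was read. Cells TCA-fixed, stained with 0.4% SRB, absorbance at 520 nm. GI50, TGI and LC50 interpolated from % growth versus log concentration.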

[5] = test system: PC-3; test: Ability to stimulate PC3 cell proliferation by BrdU incorporation using colorimetric ELISA at 10 uM; assay type: functional, Homo sapiens
Outline: (§2)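 PC-3 cells (DMEM, 10% FBS, 2 mM L-glutamine) seeded at 7 × 10⁴/well, settled 24 h at 37 °C, 5% CO₂. NE added (0, 0.1, 1, 10, 50 μM) for 16 h. BrdU present during the last 4 h; incorporation read by colorimetric BrdU cell-proliferation ELISA. Expressed as % growth vs untreated. Mean ± SD of three separate experiments.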

[6] = test system: PC-3; test: Ability to stimulate PC3 cell proliferation by BrdU incorporation using colorimetric ELISA at 50 uM; assay type: functional, Homo sapiens; outline: as §2
[7] = test system: PC-3; test: Inhibition of NE-induced increase of PC3 cell proliferation using ELISA BrdU; assay type: functional, cell-based; settings: Homo sapiens
Outline: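 PC-3 cells (7×10^4/well) plated 24 h, then given noradrenaline (0–50 μM) alone or with antagonist (1 μM, or 0.5 μM for one compound) for 16 h. BrdU added for the last 4 h and read by colorimetric ELISA as % growth; mean ± SD of three experiments.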

Row | Structure (SMILES) | pKb [1] | pKb [2] | pKb [3] | GI50 [4] [µM] | LC50 (50% lethal concentration) [4] [µM] | TGI [4] [µM] | Activity [5] [%] | Activity [6] [%] | Activity [7]
1 | CCOc1ccc(COc2ccccc2OCCNCCOc2c(OC)cccc2OC)cc1 | 8.5 | 8.23 | 9.11 | 5.2 | 51.3 | 18.2 |  |  | 
2 | COc1cccc(OC)c1OCCNCCOc1ccccc1OCc1ccc(OC(C)C)cc1 | 8.17 | 8.62 | 9.14 | 2 | 63.1 | 17.8 |  |  | 
3 | NC[C@H](O)c1ccc(O)c(O)c1 [NOREPINEPHRINE] |  |  |  |  |  |  | 33 | 65 | 
4 | COc1cc2nc(N3CCN(C(=O)C4COc5ccccc5O4)CC3)nc(N)c2cc1OC (centres undefined) [DOXAZOSIN] | 8.69 | 9.51 | 8.97 |  |  | 49 |  |  | inactive
